Among the data in ChEMBL document CHEMBL4400568, “The design of 1,4-naphthoquinone derivatives and mechanisms underlying apoptosis induction through ROS-dependent MAPK/Akt/STAT3 pathways in human lung cancer cells” (Bioorg Med Chem, 2019) are Activity, inhibition and IC50 values, retold here.

Test [1] has as its system A549. The experiment in a line: Induction of apoptosis in human A549 cells assessed as early apoptotic cells at 3 uM in presence of NAC by Annexin V-FITC/propidium iodide staining-based flow cytometric analysis (reference value: 5.31%). In kind it is functional.
Test [2] deals with A549. The experiment in a line: Induction of ROS generation in human A549 cells at 3 uM by DCFH-DA staining-based flow cytometric analysis. In kind it is functional, cell-based. To be noted: TDE = time-dependent effect. In outline: (§1)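 A549 cells loaded with DCFH-DA (10 μM per legend) for 30 min, then exposed to 3 μM at 37°C for 3, 6, 12 or 24 h. After two PBS washes, intracellular fluorescence is quantified by flow cytometry. Three independent experiments, mean ± SD.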

Test [3] has as its system A549. The experiment in a line: Cell cycle arrest in human A549 cells assessed as accumulation of cells at G1 phase at 3 uM after 24 hrs by propidium iodide staining-based flow cytometric analysis (reference value: 57.65%). It counts as functional. (A flow cytometer gives signals particle by particle.)
The test system of test [4] is A549. The experiment in a line: Cell cycle arrest in human A549 cells assessed as accumulation of cells at S phase at 3 uM after 6 hrs by propidium iodide staining-based flow cytometric analysis (reference value: 13.85%). In kind it is functional.
Test [5] has as its target MAP kinase p38 (Homo sapiens) (UniProt O15264+Q15759+Q16539+P53778). The experiment in a line: Activation of p38 phosphorylation in human A549 cells at 3 uM after 24 hrs in presence of NAC by Western blot analysis. It counts as cell-based. Put shortly:
(§2)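 A549 cells exposed to 3 μM for 3, 6, 12 or 24 h; where NAC is used, 10 mM NAC is added 30 min before 24 h treatment. Lysate protein (30 μg) is run on 12% SDS-PAGE, blotted to nitrocellulose, blocked in 5% milk, primary antibody overnight at 4°C, then HRP anti-IgG. β-actin loading control; densitometry; three independent experiments, mean ± SD.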

The test system of test [6] is A549. The test is described as follows: Modulation of ERK in human A549 cells assessed as decrease in STAT3 phosphorylation measured after 24 hrs in presence of ERK inhibitor FR180204 by Western blot analysis. In kind it is cell-based. (In general: Immunoblotting shows a protein as a band on a membrane.)
Test [7] concerns A549. The test is described as follows: Induction of apoptosis in human A549 cells assessed as increase in cleaved caspase-3 expression at 3 uM by Western blot analysis. It counts as functional, cell-based. The following applies: TDE = time-dependent effect. Put shortly: as §2
Test [8] has as its system A549. The test is described as follows: Cell cycle arrest in human A549 cells assessed as accumulation of cells at G1 phase at 3 uM after 12 hrs by propidium iodide staining-based flow cytometric analysis (reference value: 57.65%). In kind it is functional.
In test [9] the test system is A549. The test is described as follows: Cell cycle arrest in human A549 cells assessed as decrease in CDK4/6 levels at 3 uM by Western blot analysis. It counts as functional, cell-based. The following applies: TDE = time-dependent effect. In outline: as §2
A further test relates to NCI-H23. The experiment in a line: Cytotoxicity against human NCI-H23 cells assessed as reduction in cell viability after 24 hrs by MTT assay. It counts as functional, cell-based. Put shortly:
(§3)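 Log-phase cells seeded at 1 × 10⁴ per well. Lung cancer lines (A549, NCI-H23, NCI-H460) and normal lines (IMR-90, QSG-7701, HEK-293A) each exposed to 1, 3, 10, 30 and 100 μM for 24 h. MTT (5 mg/mL stock) added for 2 h at 37°C, formazan dissolved in DMSO, absorbance read at 490 nm. Three independent experiments, mean ± SD.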
(In general: Tetrazolium assays rely on reduction of a dye to a coloured formazan, in cell work by metabolically active cells.)

The test system of test [10] is A549. The test is described as follows: Cell cycle arrest in human A549 cells assessed as accumulation of cells at G1 phase at 3 uM by propidium iodide staining-based flow cytometric analysis. To be noted: TDE = time-dependent effect. In kind it is functional.
For test [11], the system named is A549. The test is described as follows: Induction of apoptosis in human A549 cells assessed as late apoptotic cells at 3 uM after 12 hrs by Annexin V-FITC/propidium iodide staining-based flow cytometric analysis (reference value: 4.52%). In kind it is functional.
The target of test [12] is T1, c-Jun N-terminal kinase, JNK (Homo sapiens) (UniProt P45983+P53779+P45984). The experiment in a line: Modulation of JNK in human A549 cells assessed as increase in cleaved caspase-3 measured after 24 hrs in presence of JNK inhibitor-SP600125 by Western blot analysis. In kind it is cell-based.
The subject of test [13] is A549. The experiment in a line: Induction of ROS generation in human A549 cells assessed as intracellular ROS level at 3 uM after 12 hrs by DCFH-DA staining-based flow cytometric analysis (reference value: 51.8%). In kind it is functional. In outline:
as §1

Test [14] deals with T1, c-Jun N-terminal kinase, JNK (Homo sapiens). The experiment in a line: Activation of JNK phosphorylation in human A549 cells at 3 uM after 3 to 24 hrs by Western blot analysis. It counts as cell-based. Put shortly: as §2
Test [15] deals with A549. The test is described as follows: Induction of apoptosis in human A549 cells assessed as late apoptotic cells at 3 uM after 24 hrs by Annexin V-FITC/propidium iodide staining-based flow cytometric analysis (reference value: 4.52%). It counts as functional.
The subject of test [16] is A549. The experiment in a line: Inhibition of ERK phosphorylation in human A549 cells at 3 uM after 3 to 24 hrs by Western blot analysis. In kind it is cell-based. Put shortly:
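A549 cells exposed to 3 μM for 3, 6, 12 or 24 h. Lysate protein (30 μg) run on 12% SDS-PAGE and blotted to nitrocellulose. Membranes blocked in 5% skim milk, primary antibodies at 4°C overnight, then HRP anti-IgG secondary for 1 h at room temperature. β-actin was the internal control. Bands quantified by densitometry; three independent experiments, mean ± SD.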

Test [17] has as its system A549. The test is described as follows: Cytotoxicity against human A549 cells assessed as reduction in cell viability after 24 hrs by MTT assay. In kind it is functional, cell-based. The following applies: A549, 24 h. In outline: as §3

Calls of active or inactive are those of the source. The rule behind the calls is not given here.

For orientation: IC50 means the midpoint of a concentration-inhibition curve. As to `CCCCCCCCCS(=O)(=O)C12OC1C(=O)c1c(OC)ccc(OC)c1C2=O` (stereo unspecified), the Activity in the test with A549 [1] was 15.06%; in the test on A549 [2], “Tde”; with A549 [3], 71.38%; in the test on A549 [4] it was 8.44%; in the test with A549 [7], “Tde”; with A549 [8] it was 68.84%. Further, the Activity entry with A549 [9] is “Tde”; with A549 [10], “Tde”; in the test on A549 [11], 7.87%; with A549 [13], 62.75%; in the test on A549 [15], 1.89 - 12.93%. Besides, the outcome in test [5] and in test [12] was inactive. Besides, the outcome (in the test with A549 [6]; in the test with NCI-H23; in [14]) was Active. Also, in the test with A549 [16], the inhibition result is “Active”. Besides, in the test with A549 [17], the IC50 stood at 7.54 µM.

`CCCS(=O)(=O)C12OC1C(=O)c1c(OC)ccc(OC)c1C2=O` (stereo unspecified): the Activity with A549 [1] is 17.94%; with A549 [2] it was “Tde”; in the test with A549 [3] it was 72.02%; in the test with A549 [4] it was 10.31%; in the test with A549 [7], “Tde”; in the test on A549 [8] it was 69%. Moreover, the Activity entry was “Tde” with A549 [9]; “Tde” with A549 [10]; 0.2% with A549 [11]; 68.59% in the test with A549 [13]; 6.31 - 8.05% with A549 [15]. The outcome in test [5] and in test [12] was inactive. Moreover, the outcome (with A549 [6]; in the test on NCI-H23; in [14]) was Active. Also, the inhibition result in the test with A549 [16] is “Active”. Also, the IC50 with A549 [17] stood at 2.59 µM.
